Activity calls are given as the source filed them. The calls are words filed in the database; no cut-off is given here.
What was measured:
[1] = target: Serine/threonine-protein kinase B-raf (Homo sapiens, UniProt P15056, V600E); test: Inhibition of B-Raf V600E mutant (unknown origin) assessed as [33P] incorporation in substrate by TopCount microplate scintillation counting analysis
HepG2 = test: Growth inhibition of human HepG2 cells; type: functional
T47D = test: Growth inhibition of human T47D cells; type: functional
MDA-MB-468 = test: Induction of mitotic abnormalities in human MDA-MB-468 cells assessed as proportion of cells displaying multipolar spindles at 10 nM after 48 hrs by immunofluorescent staining based microscopy (reference value: […]); type: functional
HeLa [2] = test: Induction of apoptosis in human HeLa cells assessed as reduction in XIAP protein expression at 1 uM after 24 to 48 hrs by western blot analysis; type: functional, cell-based
Method in brief: (§1)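 HeLa cells given 1.0 μM compound, DMSO, or paclitaxel 100 nM for 24 and 48 h. Lysates made in SDS sample buffer, run on SDS-PAGE and transferred to PVDF. Blots probed for cleaved caspase-3, cleaved PARP, Bcl-2, Mcl-1 and XIAP, with actin as loading control, and detected by HRP-linked ECL.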

[3] = target: Serine/threonine-protein kinase Chk2 (Homo sapiens, UniProt O96017); test: Inhibition of CHK2 (unknown origin) assessed as [33P] incorporation in substrate by TopCount microplate scintillation counting analysis
Sequence of Serine/threonine-protein kinase Chk2 (O96017 whole entry): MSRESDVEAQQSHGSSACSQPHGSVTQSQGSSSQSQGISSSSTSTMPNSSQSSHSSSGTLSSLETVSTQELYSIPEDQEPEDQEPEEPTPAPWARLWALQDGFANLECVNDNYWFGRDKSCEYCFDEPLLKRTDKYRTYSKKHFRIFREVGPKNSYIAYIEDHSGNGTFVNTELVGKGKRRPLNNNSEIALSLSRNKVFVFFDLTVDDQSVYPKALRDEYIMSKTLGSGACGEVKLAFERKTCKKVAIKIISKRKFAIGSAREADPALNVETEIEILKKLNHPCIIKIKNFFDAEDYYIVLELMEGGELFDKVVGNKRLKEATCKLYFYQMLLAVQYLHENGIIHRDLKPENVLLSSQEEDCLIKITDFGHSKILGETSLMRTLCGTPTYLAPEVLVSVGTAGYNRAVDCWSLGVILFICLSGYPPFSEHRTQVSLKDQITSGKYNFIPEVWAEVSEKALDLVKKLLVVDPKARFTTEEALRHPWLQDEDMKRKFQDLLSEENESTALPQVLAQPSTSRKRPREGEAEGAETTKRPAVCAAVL

[4] = Growth inhibition of human WI38 cells; type: cell-based; conditions: WI-38 cells
Aurora kinase B = Aurora kinase B (Homo sapiens, UniProt Q96GD4); test: Inhibition of aurora B (unknown origin) assessed as [33P] incorporation in substrate by TopCount microplate scintillation counting analysis
Sequence of Aurora kinase B (Q96GD4 whole entry): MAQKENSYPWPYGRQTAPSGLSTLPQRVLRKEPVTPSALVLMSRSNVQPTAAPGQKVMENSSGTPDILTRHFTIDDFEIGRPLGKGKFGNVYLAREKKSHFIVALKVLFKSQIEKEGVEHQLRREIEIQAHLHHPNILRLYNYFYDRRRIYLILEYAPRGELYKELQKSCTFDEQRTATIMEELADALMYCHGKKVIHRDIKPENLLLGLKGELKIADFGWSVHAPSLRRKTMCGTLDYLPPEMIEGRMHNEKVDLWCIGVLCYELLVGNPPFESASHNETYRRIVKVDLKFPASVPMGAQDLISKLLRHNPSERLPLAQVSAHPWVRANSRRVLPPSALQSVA

[5] = target: Platelet-derived growth factor receptor beta (Homo sapiens, UniProt P09619); test: Inhibition of PDGFR-beta (unknown origin) assessed as [33P] incorporation in substrate by TopCount microplate scintillation counting analysis
Sequence of Platelet-derived growth factor receptor beta (P09619 whole entry, canonical isoform): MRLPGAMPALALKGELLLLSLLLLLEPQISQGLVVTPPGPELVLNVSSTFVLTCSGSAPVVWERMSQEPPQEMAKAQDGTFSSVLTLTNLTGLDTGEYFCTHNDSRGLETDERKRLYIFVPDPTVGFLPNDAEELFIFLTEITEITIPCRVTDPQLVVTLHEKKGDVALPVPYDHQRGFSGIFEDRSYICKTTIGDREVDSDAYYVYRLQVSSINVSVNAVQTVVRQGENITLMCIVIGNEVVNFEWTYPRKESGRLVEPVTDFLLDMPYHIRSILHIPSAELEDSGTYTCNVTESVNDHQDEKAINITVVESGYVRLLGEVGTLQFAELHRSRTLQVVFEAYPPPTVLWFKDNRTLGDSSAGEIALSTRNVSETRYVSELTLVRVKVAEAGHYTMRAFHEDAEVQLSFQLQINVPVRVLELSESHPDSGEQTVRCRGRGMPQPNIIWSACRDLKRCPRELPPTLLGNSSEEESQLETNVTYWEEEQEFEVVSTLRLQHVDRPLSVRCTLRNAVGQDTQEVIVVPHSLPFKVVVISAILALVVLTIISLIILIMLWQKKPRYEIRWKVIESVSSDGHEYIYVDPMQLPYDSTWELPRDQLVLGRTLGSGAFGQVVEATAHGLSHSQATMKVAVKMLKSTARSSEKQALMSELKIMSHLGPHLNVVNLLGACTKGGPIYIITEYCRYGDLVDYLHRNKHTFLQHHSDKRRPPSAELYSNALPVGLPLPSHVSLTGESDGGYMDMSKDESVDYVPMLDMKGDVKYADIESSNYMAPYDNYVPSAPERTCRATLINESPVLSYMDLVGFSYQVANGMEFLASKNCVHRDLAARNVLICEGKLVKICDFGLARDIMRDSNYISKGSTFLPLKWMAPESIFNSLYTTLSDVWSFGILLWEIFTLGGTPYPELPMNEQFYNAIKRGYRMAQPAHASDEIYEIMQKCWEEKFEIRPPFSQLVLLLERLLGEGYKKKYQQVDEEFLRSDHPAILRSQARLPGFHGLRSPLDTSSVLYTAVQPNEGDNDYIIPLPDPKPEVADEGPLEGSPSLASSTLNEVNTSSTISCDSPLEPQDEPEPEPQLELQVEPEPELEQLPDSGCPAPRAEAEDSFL

[6] = target: Phosphatidylinositol 4,5-bisphosphate 3-kinase catalytic subunit beta isoform (Homo sapiens, UniProt P42338); test: Inhibition of PI3K beta (unknown origin) assessed as [33P] incorporation in substrate by TopCount microplate scintillation counting analysis
Sequence of Phosphatidylinositol 4,5-bisphosphate 3-kinase catalytic subunit beta isoform (P42338 whole entry, canonical isoform): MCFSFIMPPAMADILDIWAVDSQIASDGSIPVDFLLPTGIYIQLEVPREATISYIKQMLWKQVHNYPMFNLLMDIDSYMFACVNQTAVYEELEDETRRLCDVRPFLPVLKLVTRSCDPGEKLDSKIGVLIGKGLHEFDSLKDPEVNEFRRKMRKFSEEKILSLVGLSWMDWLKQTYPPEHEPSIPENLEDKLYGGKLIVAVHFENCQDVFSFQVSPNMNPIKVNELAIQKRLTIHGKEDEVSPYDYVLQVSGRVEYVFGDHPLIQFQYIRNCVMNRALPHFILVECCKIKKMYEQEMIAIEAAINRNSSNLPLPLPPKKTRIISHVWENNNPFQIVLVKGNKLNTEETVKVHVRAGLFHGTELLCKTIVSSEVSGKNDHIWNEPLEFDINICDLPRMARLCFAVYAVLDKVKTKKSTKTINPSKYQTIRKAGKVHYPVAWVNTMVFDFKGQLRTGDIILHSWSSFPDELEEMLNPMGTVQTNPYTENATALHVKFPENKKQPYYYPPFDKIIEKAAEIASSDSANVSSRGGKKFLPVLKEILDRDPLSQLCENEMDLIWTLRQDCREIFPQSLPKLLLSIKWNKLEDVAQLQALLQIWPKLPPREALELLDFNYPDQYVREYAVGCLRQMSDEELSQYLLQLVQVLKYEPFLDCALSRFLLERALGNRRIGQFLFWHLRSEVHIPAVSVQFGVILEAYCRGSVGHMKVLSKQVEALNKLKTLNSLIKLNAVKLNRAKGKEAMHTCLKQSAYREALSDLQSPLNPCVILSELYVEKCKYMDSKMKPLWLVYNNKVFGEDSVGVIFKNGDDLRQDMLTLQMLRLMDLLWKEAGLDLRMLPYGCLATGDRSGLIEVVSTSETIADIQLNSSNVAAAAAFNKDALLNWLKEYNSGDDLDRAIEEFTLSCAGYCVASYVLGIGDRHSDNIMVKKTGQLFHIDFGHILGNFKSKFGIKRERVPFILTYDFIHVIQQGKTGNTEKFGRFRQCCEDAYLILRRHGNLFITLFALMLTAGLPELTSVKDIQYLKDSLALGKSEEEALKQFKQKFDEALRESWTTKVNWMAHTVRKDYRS

[7] = target: Serine/threonine-protein kinase mTOR (Homo sapiens, UniProt P42345); test: Inhibition of mTOR (unknown origin) assessed as [33P] incorporation in substrate by TopCount microplate scintillation counting analysis
HeLa [8] = test: Induction of apoptosis in human HeLa cells assessed as reduction in Mcl-1 protein expression at 1 uM after 24 to 48 hrs by western blot analysis; type: functional, cell-based; method in brief: as §1
[9] = target: Voltage-gated inwardly rectifying potassium channel KCNH2 (Homo sapiens, UniProt Q12809); test: Displacement of [3H]astemizole from human ERG after 60 mins by competitive binding assay
Sequence of Voltage-gated inwardly rectifying potassium channel KCNH2 (Q12809 whole entry): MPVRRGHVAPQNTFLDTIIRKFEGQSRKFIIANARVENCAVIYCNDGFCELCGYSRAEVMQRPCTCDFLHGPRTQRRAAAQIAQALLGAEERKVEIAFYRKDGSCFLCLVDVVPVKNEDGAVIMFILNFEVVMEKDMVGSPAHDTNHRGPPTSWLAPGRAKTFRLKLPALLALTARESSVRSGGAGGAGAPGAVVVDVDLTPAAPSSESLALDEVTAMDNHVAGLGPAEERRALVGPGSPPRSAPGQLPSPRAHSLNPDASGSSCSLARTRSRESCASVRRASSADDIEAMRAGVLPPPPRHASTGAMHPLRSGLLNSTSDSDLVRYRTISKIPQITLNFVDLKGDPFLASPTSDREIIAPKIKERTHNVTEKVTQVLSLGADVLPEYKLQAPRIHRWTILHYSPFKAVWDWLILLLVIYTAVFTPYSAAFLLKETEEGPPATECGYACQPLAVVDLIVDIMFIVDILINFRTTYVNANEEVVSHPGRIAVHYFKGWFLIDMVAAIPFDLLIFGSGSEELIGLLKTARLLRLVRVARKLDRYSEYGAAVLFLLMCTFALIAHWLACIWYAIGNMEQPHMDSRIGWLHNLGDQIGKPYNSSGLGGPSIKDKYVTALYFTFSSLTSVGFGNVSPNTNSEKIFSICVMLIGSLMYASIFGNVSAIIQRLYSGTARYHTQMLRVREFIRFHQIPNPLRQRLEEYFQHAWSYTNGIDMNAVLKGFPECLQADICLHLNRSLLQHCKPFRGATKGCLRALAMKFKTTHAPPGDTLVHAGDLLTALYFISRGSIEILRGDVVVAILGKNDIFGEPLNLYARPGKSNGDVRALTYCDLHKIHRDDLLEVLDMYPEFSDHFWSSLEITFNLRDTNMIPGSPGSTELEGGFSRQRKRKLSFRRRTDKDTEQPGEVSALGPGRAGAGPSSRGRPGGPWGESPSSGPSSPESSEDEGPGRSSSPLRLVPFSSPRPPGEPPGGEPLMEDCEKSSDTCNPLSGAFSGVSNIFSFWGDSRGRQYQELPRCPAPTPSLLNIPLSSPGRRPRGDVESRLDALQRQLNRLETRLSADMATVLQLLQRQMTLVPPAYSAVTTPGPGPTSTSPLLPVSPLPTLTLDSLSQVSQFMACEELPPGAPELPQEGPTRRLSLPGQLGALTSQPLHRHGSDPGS

[10] = target: Cyclin-dependent kinase 1/cyclin B1 (Homo sapiens, UniProt P06493); test: Inhibition of Cdk1/cyclin B (unknown origin) assessed as [33P] incorporation in substrate by TopCount microplate scintillation counting analysis; type: protein-complex assay
Sequence of Cyclin-dependent kinase 1/cyclin B1 (P06493 whole entry): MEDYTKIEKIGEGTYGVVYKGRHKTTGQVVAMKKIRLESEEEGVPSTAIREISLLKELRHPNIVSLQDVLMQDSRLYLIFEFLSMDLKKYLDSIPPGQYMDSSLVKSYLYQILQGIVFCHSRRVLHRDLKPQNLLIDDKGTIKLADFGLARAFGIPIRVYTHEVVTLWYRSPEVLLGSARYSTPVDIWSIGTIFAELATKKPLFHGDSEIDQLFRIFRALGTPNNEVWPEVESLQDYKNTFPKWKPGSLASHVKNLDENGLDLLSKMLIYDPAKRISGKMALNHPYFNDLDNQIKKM
Sequence of Cyclin-dependent kinase 1/cyclin B1 (P14635 whole entry, further chain): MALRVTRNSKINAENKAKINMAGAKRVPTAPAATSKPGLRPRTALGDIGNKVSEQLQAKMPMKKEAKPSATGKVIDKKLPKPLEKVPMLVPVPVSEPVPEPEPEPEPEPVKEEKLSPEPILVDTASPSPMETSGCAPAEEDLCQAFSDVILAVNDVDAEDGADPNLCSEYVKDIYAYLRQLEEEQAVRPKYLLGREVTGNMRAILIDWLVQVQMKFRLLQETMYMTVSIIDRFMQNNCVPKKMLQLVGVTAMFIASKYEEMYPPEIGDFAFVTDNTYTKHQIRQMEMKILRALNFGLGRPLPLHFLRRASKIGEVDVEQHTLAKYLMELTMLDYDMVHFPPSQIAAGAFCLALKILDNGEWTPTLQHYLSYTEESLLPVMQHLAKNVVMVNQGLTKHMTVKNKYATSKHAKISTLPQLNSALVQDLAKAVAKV

[11] = target: T1, Kinetochore protein NDC80 homolog (Homo sapiens) (UniProt O14777); test: Inhibition of Hec1/Nek2 interaction in human K562 cells assessed as reduction in coimmunoprecipitated Hec1 level at 100 nM after 16 hrs by co-immunoprecipitation assay in presence of 500 nM proteasome inhibitor MG132; type: cell-based
T1 sequence (whole entry): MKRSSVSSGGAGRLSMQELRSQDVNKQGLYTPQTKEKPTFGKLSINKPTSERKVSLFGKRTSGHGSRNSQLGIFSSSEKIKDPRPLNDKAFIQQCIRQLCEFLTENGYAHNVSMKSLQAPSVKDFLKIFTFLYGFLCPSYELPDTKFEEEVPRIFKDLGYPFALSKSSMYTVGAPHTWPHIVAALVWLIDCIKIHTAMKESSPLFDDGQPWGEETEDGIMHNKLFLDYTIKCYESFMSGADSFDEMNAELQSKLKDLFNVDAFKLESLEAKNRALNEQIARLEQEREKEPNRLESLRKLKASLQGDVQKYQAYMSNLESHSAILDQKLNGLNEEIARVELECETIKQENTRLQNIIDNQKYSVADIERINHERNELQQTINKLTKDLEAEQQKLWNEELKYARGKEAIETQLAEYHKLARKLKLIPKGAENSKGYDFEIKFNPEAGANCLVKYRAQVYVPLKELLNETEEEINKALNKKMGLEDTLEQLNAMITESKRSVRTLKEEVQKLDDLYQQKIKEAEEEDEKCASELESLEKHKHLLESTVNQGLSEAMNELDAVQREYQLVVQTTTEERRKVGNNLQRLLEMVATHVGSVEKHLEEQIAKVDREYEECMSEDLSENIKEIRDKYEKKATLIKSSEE

[12] = Volume of distribution in Sprague-Dawley rat at 2 mg/kg, iv compound formulated with 5% DMSO, 10% cremophor and 85% water by LC-MS/MS analysis; type: ADME, organism-based; set-up: dose 2 mg/kg, route intravenous; conditions: in vivo
Method in brief: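 Male Sprague–Dawley rats, n = 3. Blood drawn by preimplanted catheter over 24 h; plasma separated at 4 °C and deproteinated with acetonitrile. Drug measured by LC–MS/MS; parameters obtained by noncompartmental analysis.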

K562 = test: Antiproliferative activity against human K562 cells assessed as cell viability after 96 hrs by CellTiter96 assay; type: functional, cell-based; conditions: K562, 96 h
U-937 = test: Growth inhibition of human U937 cells; type: functional
[13] = target: T1, Kinetochore protein NDC80 homolog (Homo sapiens); test: Inhibition of Hec1/Nek2 interaction in human MDA-MB-468 cells assessed as reduction in Hec1 level at 100 nM by western blot analysis; type: cell-based
Method in brief: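 MDA-MB-468 cells treated with compound at 100 nM, with or without MG132 at 500 nM. Lysates made in SDS sample buffer, run on SDS-PAGE and blotted to PVDF. Primary antibodies applied in 3% BSA-TBST, with HRP secondaries and enhanced chemiluminescence detection for Hec1 and Nek2.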

[14] = Clearance in Sprague-Dawley rat at 2 mg/kg, iv compound formulated with 5% DMSO, 10% cremophor and 85% water by LC-MS/MS analysis; type: ADME, organism-based; set-up: dose 2 mg/kg, route intravenous; conditions: in vivo

IC50 [1]: > 10 µM
GI50 (HepG2): 191 nM
GI50 (T47D): 377 nM
IC50 [3]: > 10 µM
IC50 (Aurora kinase B): > 10 µM
IC50 [5]: > 10 µM
IC50 [6]: > 10 µM
IC50 [7]: > 10 µM
IC50 [10]: > 10 µM
inhibition [11]: Active
Vd [12]: 0.948 L/kg
IC50 (K562): 16.3 nM
GI50 (U-937): 29.6 nM
inhibition [13]: Active
clearance [14]: 1.22 mL/min/kg
SMILES: COc1ccc(Oc2cc(C)c(-c3csc(NC(=O)c4ccnc(F)c4)n3)c(C)c2)cc1
Activity (MDA-MB-468): 16.9%
inhibition (HeLa [2]): Active
GI50 [4]: > 9 µM
inhibition (HeLa [8]): Active
IC50 [9]: > 10 µM

Reference: ChEMBL document CHEMBL3259640 (J Med Chem, 2014)
